Measurements as given in ChEMBL document CHEMBL3421565, “β-D-2'-C-Methyl-2,6-diaminopurine Ribonucleoside Phosphoramidates are Potent and Selective Inhibitors of Hepatitis C Virus (HCV) and Are Bioconverted Intracellularly to Bioactive 2,6-Diaminopurine and Guanosine 5'-Triphosphate Forms” (J Med Chem, 2015).
Active and inactive are the calls of the source. The rule behind the calls is not given here.

Experiments:
HepG2 [1] = assay: Mitochondrial toxicity in human HepG2 cells assessed as effect on mitochondrial cytochrome c oxidase subunit 2 DNA level incubated for 14 days by real-time PCR method; assay type: cell-based; conditions: hepg2, 336 h
In short: (§1)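 HepG2 cells in DMEM with 4.5 g/L glucose and 10% heat-inactivated FBS, seeded at 5000 cells/well on collagen; compounds added 1 day later at final 1–50 μM. Medium and compound renewed every 3–4 days for 14 days; duplicates in two independent experiments. COXII mtDNA and nuclear β-actin DNA measured by real-time PCR, normalised to untreated control; IC₅₀ calculated.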

HepG2 [2] = assay: Mitochondrial toxicity in human HepG2 cells assessed as effect on nuclear beta-actin DNA level incubated for 14 days by real-time PCR method; assay type: cell-based; conditions: hepg2, 336 h; in short: as §1
HepG2 [3] = assay: Mitochondrial toxicity in human HepG2 cells assessed as induction of lactic acid levels at 10 uM incubated for 14 days; assay type: cell-based; conditions: hepg2, 336 h
In short: (§2)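 After 14 days of HepG2 exposure to compound (same culture regimen as the mtDNA assay), lactic acid in culture supernatant quantified with a D-/L-lactic acid kit by absorbance. Results expressed as % lactic acid over % nuclear DNA (β-actin control); mean of triplicates from a single plate.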

Hepatitis C virus = assay: Antiviral activity against HCV infected in human HuH7 cells assessed as reduction in replicon RNA levels incubated for 5 days by RT-PCR assay; assay type: functional, organism-based, Hepacivirus hominis; conditions: Huh-7, 120 h
In short: (§3)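 Huh-7 clone B cells carrying HCV replicon RNA, seeded at 3000 cells/well; compounds added in dose response in triplicate right after seeding. Incubated 5 days at 37 °C, 5% CO₂. Total RNA extracted; replicon RNA and rRNA internal control co-amplified by one-step multiplex real-time RT-PCR. Antiviral effect taken as ΔCt versus no-drug control; cytotoxicity read from rRNA reduction.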

[4] = Cytotoxicity against human HuH7 cells assessed as reduction in rRNA levels incubated for 5 days by RT-PCR assay; assay type: cell-based, Huh-7; conditions: for CC50: huh-7, 120 h; in short: as §3
PBMC = assay: (§4) Cytotoxicity against human PBMC assessed as reduction in cell viability incubated for 5 days by Cell-titer 96 aqueous one solution cell proliferation assay; assay type: cell-based; conditions: pbmc, 120 h
CCRF-CEM = assay: (§5) Cytotoxicity against human CEM cells assessed as reduction in cell viability incubated for 5 days by Cell-titer 96 aqueous one solution cell proliferation assay; assay type: cell-based; conditions: ccrf-cem, 120 h
Vero = assay: (§6) Cytotoxicity against African green monkey Vero cells assessed as reduction in cell viability incubated for 5 days by Cell-titer 96 aqueous one solution cell proliferation assay; assay type: cell-based; conditions: chlorocebus sabaeus, vero, 120 h
HepG2 [5] = assay: Mitochondrial toxicity in human HepG2 cells assessed as induction of lactic acid levels at 1 uM incubated for 14 days; assay type: cell-based; conditions: hepg2, 336 h; in short: as §2
HepG2 [6] = assay: Mitochondrial toxicity in human HepG2 cells assessed as induction of lactic acid levels at 50 uM incubated for 14 days; assay type: cell-based; conditions: hepg2, 336 h; in short: as §2
[7] = as §4; assay type: cell-based; conditions: PBMC
[8] = as §5; assay type: cell-based, CCRF-CEM; conditions: CEM cells (CCRF-CEM)
[9] = as §6; assay type: cell-based; conditions: chlorocebus sabaeus, Vero cells
HepG2 [10] = assay: Toxicity in human HepG2 cells assessed as increase in cell death at 10 uM; assay type: cell-based; conditions: hepg2, 10 µM
Hepacivirus hominis [11] = assay: Inhibition of HCV C-terminal His-tagged NS5Bdelta21 enzyme assessed as reduction in NS5B-mediated RNA polymerization using [32P]-GpG primer, RNA template and rNTP nucleotide mix incubated for 120 mins by PAGE method
In short: (§7)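 Purified NS5BΔ21 (C-terminal His tag), 1 μM, at 30 °C with 1 μM 20-mer RNA template and 1 μM ³²P-GpG primer. Buffer was 40 mM Tris pH 7.5, 6 mM NaCl, 2 mM MgCl₂. Started with 10 μM NTP mix, 1 μM competing NTP and triphosphate inhibitor at 0–100 μM. Products run on 20% denaturing PAGE and quantified; IC₅₀ calculated.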

Hepacivirus hominis [12] = assay: Inhibition of HCV C-terminal His-tagged NS5Bdelta21 enzyme assessed as induction of pausing at sites of GMP incorporation during NS5B-mediated RNA polymerization using [32P]-GpG primer, RNA template and rNTP nucleotide mix incubated for 120 mins by PAGE method
In short: as §7, with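 “μM. Stopped at 120 min with EDTA/formamide.” for “μM.”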

Hepatocyte [13] = assay: (§8) Drug level in human primary hepatocytes treated with 50 uM Ethyl 3-(2-(((R)-(((2R,3R,4R,5R)-5-(2,6-Diamino-9H-purin-9-yl)-3,4-dihydroxy-4-methyltetrahydrofuran-2-yl)methoxy)(((S)-1-ethoxy-1-oxopropan-2-yl)amino)phosphoryl)oxy)phenyl)-propanoate assessed as compound formation incubated for 4 hrs at 37 degC by LC-MS/MS method; assay type: ADME, cell-based
In short: (§9)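 Freshly plated primary human hepatocytes seeded at 1 × 10⁶ per well and acclimated overnight, then given 50 μM compound for 4 h at 37 °C. After two ice-cold PBS washes, extraction ran overnight at −20 °C in 70% methanol with 20 nM ddATP. Dried extracts went to LC–MS/MS for intracellular metabolites, as three replicates from one plate, ±SD.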

[14] = as §8, with “HuH7 cells” for “primary hepatocytes”; assay type: ADME, cell-based; conditions: huh-7, 4 h
In short: (§10)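 Huh-7 cells seeded at 1 × 10⁶ per well and exposed to 50 μM compound after attachment, 4 h at 37 °C. Cells washed twice with ice-cold PBS, then extracted overnight at −20 °C in 70% methanol containing 20 nM ddATP. Supernatants were dried and analysed by LC–MS/MS for parent nucleoside and its mono-, di- and triphosphates (pmol/10⁶ cells).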

Hepatocyte [15] = assay: Drug level in human primary hepatocytes treated with 50 uM beta-D-2,6-diaminopurine nucleoside assessed as compound formation incubated for 4 hrs at 37 degC by LC-MS/MS method; assay type: ADME, cell-based; in short: as §9
[16] = Drug level in human HuH7 cells treated with 50 uM beta-D-2,6-diaminopurine nucleoside assessed as compound formation incubated for 4 hrs at 37 degC by LC-MS/MS method; assay type: ADME, cell-based; conditions: huh-7, 4 h; in short: as §10
[17] = (§11) Drug level in human HuH7 cells treated with 50 uM Isopropyl 3-(2-(((S)-(((2R,3S,4R,5R)-5-(2,6-Diamino-9H-purin-9-yl)-3,4-dihydroxy-4-methyltetrahydrofuran-2-yl)methoxy)-(((S)-1-isopropoxy-1-oxopropan-2-yl)amino)phosphoryl)oxy)-phenyl)propanoate 15c(Sp) and Isopropyl 3-(2-(((R)-(((2R,3S,4R,5R)-5-(2,6-Diamino-9H-purin-9-yl)-3,4-dihydroxy-4-methyltetrahydrofuran-2-yl)methoxy)(((S)-1-isopropoxy-1-oxopropan-2-yl)amino)phosphoryl)oxy)phenyl)propanoate assessed as compound formation incubated for 4 hrs at 37 degC by LC-MS/MS method; assay type: ADME, cell-based; conditions: huh-7, 4 h; in short: as §10
Hepatocyte [18] = assay: as §11, with “primary hepatocytes” for “HuH7 cells”; assay type: ADME, cell-based; in short: as §9

Row | Structure (SMILES) | EC50 (Hepatitis C virus) | EC90 (Hepatitis C virus) | CC50 [4] | CC50 (PBMC) | CC50 (CCRF-CEM) | CC50 (Vero) | also measured
1 | Nc1ccn([C@H]2CC[C@@H](CO)O2)c(=O)n1 [ZALCITABINE] |  |  |  |  |  |  | CC50 (HepG2 [1]): < 10 µM; CC50 (HepG2 [2]): < 10 µM; Activity (HepG2 [3]): 220%
2 | CCOC(=O)[C@H](C)NP(=O)(OC[C@H]1O[C@@H](n2cnc3c(N)nc(N)nc32)[C@](C)(O)[C@@H]1O)Oc1ccccc1 (stereo partly drawn) | 900 nM | 4 µM | > 10 µM | > 100 µM | > 100 µM | > 100 µM | CC50 (HepG2 [1]): > 50 µM; CC50 (HepG2 [2]): > 50 µM; Activity (HepG2 [5]): 100%; Activity (HepG2 [3]): 140%; Activity (HepG2 [6]): 90%
3 | CC(C)OC(=O)CCc1ccccc1O[P@](=O)(N[C@@H](C)C(=O)OC(C)C)OC[C@H]1O[C@@H](n2cnc3c(N)nc(N)nc32)[C@](C)(O)[C@H]1O | 900 nM | 2.8 µM |  | > 100 µM | 40 µM |  | 
4 | CCOC(=O)[C@H](C)NP(=O)(OC[C@H]1O[C@@H](n2cnc3c(N)nc(N)nc32)[C@](C)(O)[C@H]1O)Oc1ccccc1CCC(=O)OC(C)C (stereo partly drawn) | 1700 nM | 8 µM |  |  |  | > 100 µM | 
5 | CCOC(=O)[C@H](C)N[P@@](=O)(OC[C@H]1O[C@@H](n2cnc3c(N)nc(N)nc32)[C@](C)(O)[C@H]1O)Oc1ccccc1CCC(=O)OC(C)C | 1400 nM | 6.9 µM |  | > 100 µM | > 100 µM |  | 
6 | CC(C)OC(=O)CCc1ccccc1O[P@@](=O)(N[C@@H](C)C(=O)OC(C)C)OC[C@H]1O[C@@H](n2cnc3c(N)nc(N)nc32)[C@](C)(O)[C@H]1O | 1000 nM | 2.7 µM | > 10 µM |  | > 100 µM |  | 
7 | CCOC(=O)CCc1ccccc1OP(=O)(N[C@@H](C)C(=O)OCC)OC[C@H]1O[C@@H](n2cnc3c(N)nc(N)nc32)[C@]2(C)OC(=O)O[C@@H]12 (stereo partly drawn) | 2800 nM | 8.5 µM | > 10 µM | > 100 µM | > 100 µM | > 100 µM | 
8 | CCOC(=O)CCc1ccccc1OP(=O)(OC[C@H]1O[C@@H](n2cnc3c(N)nc(N)nc32)[C@](C)(O)[C@@H]1O)Oc1ccccc1CCC(=O)OCC | > 10000 nM | > 10 µM |  |  |  |  | CC50 at 120 h ([4]; HuH7 cells): > 10 µM; CC50 at 120 h [7]: 64 µM; CC50 at 120 h [8]: 25 µM; CC50 at 120 h [9]: 90 µM
9 | CCOC(=O)CCc1ccccc1OP(=O)(N[C@@H](C)C(=O)OCC)OC[C@H]1O[C@@H](n2cnc3c(N)nc(N)nc32)[C@](C)(O)[C@H]1O (mixture of isomers) | 2300 nM | 7.3 µM | > 10 µM |  | > 100 µM |  | 
10 | C[C@@]1(O)[C@H](O)[C@@H](CO)O[C@H]1n1cnc2c(N)nc(N)nc21 | 5400 nM | > 10 µM | > 33 µM | > 100 µM | > 100 µM | > 100 µM | CC50 (HepG2 [1]): > 50 µM; CC50 (HepG2 [2]): > 50 µM; Activity (HepG2 [5]): 110%; Activity (HepG2 [3]): 170%; Activity (HepG2 [6]): 110%
11 | CCOC(=O)CCc1ccccc1O[P@](=O)(N[C@@H](C)C(=O)OCC)OC[C@H]1O[C@@H](n2cnc3c(N)nc(N)nc32)[C@](C)(O)[C@H]1O | 2700 nM | 8.7 µM |  | > 100 µM |  |  | 
12 | COc1nc(N)nc2c1ncn2[C@@H]1O[C@H](COP(=O)(N[C@@H](C)C(=O)OCC(C)(C)C)Oc2cccc3ccccc23)[C@@H](O)[C@@]1(C)O (stereo partly drawn) [BMS-986094] | 20 nM | 0.04 µM | 0.8 µM | 4.7 µM | 8.7 µM | 14 µM | CC50 (HepG2 [1]): 4.7 µM; CC50 (HepG2 [2]): < 1 µM; Activity (HepG2 [5]): 190%; Activity (HepG2 [10]): Toxic
13 | CCOC(=O)CCc1ccccc1O[P@@](=O)(N[C@@H](C)C(=O)OC(C)C)OC[C@H]1O[C@@H](n2cnc3c(N)nc(N)nc32)[C@](C)(O)[C@H]1O | 2400 nM | 8.2 µM |  |  |  | > 100 µM | 
14 | CCOC(=O)CCc1ccccc1O[P@](=O)(N[C@@H](C)C(=O)OC(C)C)OC[C@H]1O[C@@H](n2cnc3c(N)nc(N)nc32)[C@](C)(O)[C@H]1O | 4700 nM | 9.7 µM | > 10 µM | > 100 µM | > 100 µM |  | 
15 | C[C@@]1(O)[C@H](O)[C@@H](COP(=O)(O)OP(=O)(O)OP(=O)(O)O)O[C@H]1n1cnc2c(=O)[nH]c(N)nc21 [INX-09114] |  |  |  |  |  |  | inhibition (Hepacivirus hominis [11]): Dose-dependent effect; inhibition (Hepacivirus hominis [12]): Active; Drug metabolism (Hepatocyte [13]): metabolite_detected; Drug metabolism [14]: metabolite_detected; Drug metabolism (Hepatocyte [15]): metabolite_detected; Drug metabolism [16]: metabolite_detected; Drug metabolism [17]: metabolite_detected; Drug metabolism (Hepatocyte [18]): metabolite_detected
16 | CCOC(=O)CCc1ccccc1OP(=O)(N[C@@H](C)C(=O)OC(C)C)OC[C@H]1O[C@@H](n2cnc3c(N)nc(N)nc32)[C@](C)(O)[C@H]1O (stereo partly drawn) | 2200 nM | 9 µM |  |  |  |  | 
17 | CCOC(=O)[C@H](C)N[P@](=O)(OC[C@H]1O[C@@H](n2cnc3c(N)nc(N)nc32)[C@](C)(O)[C@H]1O)Oc1ccccc1CCC(=O)OC(C)C | 9100 nM | 26 µM | > 10 µM |  |  |  | 
18 | Nc1ccn([C@@H]2CS[C@H](CO)O2)c(=O)n1 [LAMIVUDINE] |  |  |  |  |  |  | CC50 (HepG2 [1]): > 10 µM; CC50 (HepG2 [2]): > 10 µM; Activity (HepG2 [3]): 91%
